From PubChem BioAssay
Cav32 inh: inhibitors of human Cav3.2 T-type calcium channel; O95180; Cav3.2-expressing cells, Fluo-4 calcium fluorescence FDSS; stronger effect = lower value; B-score at 10 µM; hit rate 4% among 100,000; AID 449739;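 active = single-dose well whose peak fluorescence ratio is a statistical outlier from its plate by either plate-standardised score or position-corrected B-score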
CYP2C19 inh: blocks human cytochrome P450 2C19 | P33261 | CYP2C19 Supersomes, luciferin-H EGE luminescence, 30 min | inhibition, % at 5 µM | hit rate 21% among 96,000 | AID 778;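 active = CYP2C19 inhibition above a set limit at 5 µM in the primary screen, cut at about 50% in these data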;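 note: plate controls were negative control wells for no effect and 2.5 mM tranylcypromine positive control for full effect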
Rev-RRE block: inhibitors of HIV-1 Rev-RRE RNA interaction. P05866. Rev peptide-RRE RNA binding, FRET. inhibition, % at 8 µM. hit rate 0.79% among 97,000. AID 704;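 active = inhibition above the screen-wide mean plus 3 SD, cut at about 35% in these data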;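 note: 0% = median DMSO wells and 100% = median Neomycin B control wells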
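Test system – labelled RRE RNA duplex and labelled Rev peptide · Signal – fluorescein-to-Cy5 FRET, 480 nm excitation · Evaluation – % inhibition of FRET ratio versus controls · Benchmarks – DMSO low control, neomycin B high control · Incubation – 5 min RNA-compound premix plus 15 min binding step, 25 °C · Medium – HEPES pH 7.5 salt buffer with EDTA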
CYP2C9 inhib: human CYP2C9 inhibition; P11712; CYP2C9 Supersomes, luciferin-H conversion, luminescence; inhibition, % at 5 µM; hit rate 20% among 96,000; AID 777;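 active = blocking of liver enzyme CYP2C9 beyond about 50% at 5 µM, limit read from the data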
CYP2C19 act: activators of human cytochrome P450 2C19 | P33261 | recombinant CYP2C19, luciferin-H EGE luminescence; stronger effect = higher value; 0 = fully inhibited enzyme, 1 = untreated enzyme | activation factor at 5 µM | 96,000 tested, under 10 active | AID 1025;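 active = activation factor of at least 2 at 5 µM in the primary screen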;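 note: 0 = wells with 2.5 mM tranylcypromine and 1 = vehicle-only wells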
CYP2C9 activ: activators of human CYP2C9; P11712; recombinant CYP2C9, luciferin-H conversion, luminescence; stronger effect = higher value; factor 1 = untreated enzyme, 0 = blocked; activation factor at 5 µM; hit rate 1.4% among 96,000;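 active = activation factor of 2 or more for CYP2C9 at a 5 µM dose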;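 note: 0 = sulfaphenazole-blocked wells and 1 = vehicle-only wells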
The depositor's hits bear a star; . = no result shown. The list is not random: actives were taken first. Their share in the collection is about 27%.

SMILES	Cav32 inh	CYP2C19 inh	Rev-RRE block	CYP2C9 inhib	CYP2C19 act	CYP2C9 activ
COCC(=O)OCC(=O)Nc1cc(C(C)(C)C)nn1-c1ccccc1	0.0054	-15	2	9	1.1	0.9
CC1(C)CC(=O)C2=C(C1)OC(N)=C(C#N)C2CCc1ccccc1 (configuration not stated)	-0.43	.	17	.	.	.
CCC1=C(OC(=O)N(CC)CC)N2C(=O)OC(=NCC(=O)OC)[C@]2(Cc2ccccc2)[C@H]2C1=CC[C@H]1C(=O)N(c3ccccc3)C(=O)[C@H]12	-0.29	.	.	.	.	.
CC(NC(=O)c1cc2sccc2n1C)c1ccc2c(c1)OCCO2 (configuration not stated)	.	22	6	82*	0.8	0.2
Cc1ccccc1OCCCC(=O)Nc1ccc(N2CCOCC2)cc1	0.63	37	.	26	0.6	0.7
CCCOC(=S)NC(=O)c1sc2ccccc2c1Cl	-0.017	10	4	68*	0.9	0.3
COc1ccc(N2CCN(c3nc4c(c(=O)n(C)c(=O)n4C)n3Cc3ccccc3)CC2)cc1	-0.37	49	0	68*	0.5	0.3
CCOc1c(Br)cc(CNc2ccc3c(c2)OCCO3)cc1OC	-2.6	86*	8	86*	0.1	0.1
Cc1cc2n(n1)C(c1ccccc1Cl)Nc1ccccc1-2 (configuration not stated)	-1.4	86*	4	75*	0.1	0.2
Cc1cc(C)n2nc(SCc3nnc(SCc4ccccc4Cl)s3)nc2n1	-0.079	9	3	46	0.9	0.5
COc1nc(N)c(S(=O)(=O)c2ccccc2C)cc1C#N	-3.9*	78*	10	-86	0.2	1.9
CCOC(=O)c1c(-c2ccc(C)c(C)c2)csc1NC(=O)C1CC=CCC1C(=O)O (configuration not stated)	.	10	-1	76*	0.9	0.2
N#Cc1c2n(c(=S)n(-c3ccccn3)c1=O)CCCCC2	-1.4	2	5	8	1	0.9
O=C(CSc1nc(-c2ccc(F)cc2)cs1)N1CCOCC1	0.6	69*	-2	-110	0.3	2.1*
COC(=O)C1CCN(C(=O)COc2ccc(Cl)cc2)CC1	-0.34	86*	2	31	0.1	0.7
CCN1C(=O)C(C)S/C1=N\S(=O)(=O)c1ccc(Cl)s1 (configuration not stated)	-2	70*	-3	-16	0.3	1.2
COc1c(Cl)cc(-c2noc(C)c2C(=O)NCCc2ccc(C)cc2)cc1Cl	-1.4	-2	4	39	1	0.6
COc1ccc(-c2nnc(SCC(=O)Nc3cc(C)on3)n2C)cc1OC	-0.58	5	7	-1	1	1
O=C(NC1CCCC1)C1CCCN1S(=O)(=O)c1cccc2cccnc12 (configuration not stated)	0.46	59*	5	4	0.4	1
N#C/C(=C1\C(=O)Nc2c(Cl)cc(Cl)cc21)c1nnc2n1CCCCC2	0.067	-5	7	4	1.1	1
CCNC(=O)C1CCCN1S(=O)(=O)c1ccc(C)cc1 (configuration not stated)	1.2	.	6	.	.	.
CCOc1ccccc1-n1nnnc1SCc1nc2ccccc2s1	.	48	14	-6	0.5	1.1
CCOc1cc(Br)ccc1S(=O)(=O)NCc1ccccc1	.	71*	0	-45	0.3	1.5
COc1cccc(-n2sc3c(c2=S)-c2cc(OC)ccc2NC3(C)C)c1	-2.8	12	-5	69*	0.9	0.3
CCC(CC)C(=O)Nc1cccc(C(=O)NCCc2ccc(S(N)(=O)=O)cc2)c1	0.27	78*	0	90*	0.2	0.1
SMILES	Cav32 inh	CYP2C19 inh	Rev-RRE block	CYP2C9 inhib	CYP2C19 act	CYP2C9 activ
COc1ccccc1CN1CC(C(=O)NCc2cccnc2)CC1=O (configuration not stated)	1.1	8	5	1	0.9	1
CC(C)OC(=O)c1cc2c(ccn2C)n1CC(=O)N1CCC(Cc2ccccc2)CC1	-7.9*	30	-1	38	0.7	0.6
COc1ccccc1-c1cc2ccccc2[nH]1	-0.57	.	-3	.	.	.
c1ccc2[nH]c(CSc3nnc(-c4ccncc4)o3)nc2c1	0.0027	80*	.	81*	0.2	0.2
c1ccc(-n2ncc3c(N4CCN(c5ccccn5)CC4)nc(N4CCOCC4)nc32)cc1	.	18	.	25	0.8	0.8
Cc1cccc(OCC(=O)O/N=C(\N)c2ccccn2)c1	0.7	13	-1	8	0.9	0.9
O=C(Cc1cccs1)NCCc1cn2ccccc2n1	0.6	.	.	.	.	.
O=C(COc1ccc(Br)cc1)Nc1ccc([N+](=O)[O-])cn1	0.21	20	4	-9	0.8	1.1
O=C(Nc1ccc(F)cc1)c1sccc1SCc1cccc(C(F)(F)F)c1	-2	36	15	65*	0.6	0.4
Cc1ccnc(NC(=O)CCc2c(C)nc3ncnn3c2C)c1	-0.07	-6	3	10	1.1	0.9
CCn1c2ccccc2c2cc(NS(=O)(=O)c3ccccc3C)ccc21	.	66*	9	81*	0.3	0.2
Cc1csc(SCC(=O)Nc2cc(C(C)(C)C)nn2-c2ccccc2)n1	-2.8	71*	.	80*	0.3	0.2
O=C(Cc1ccccc1)Nc1ccc(N2CCN(Cc3ccccc3F)CC2)cc1	0.4	22	1	26	0.8	0.7
Cc1ccccc1-n1c(Cn2c(=O)sc3ccccc32)nnc1SCC(=O)N1CCOCC1	1	-3	3	3	1	1
O=C(c1ccc(-c2nnc(Nc3cccc(Cl)c3)c3ccccc23)cc1)N1C[C@H]2C[C@H](C1)c1cccc(=O)n1C2	1.5	16	-4	30	0.8	0.7
CC1Cc2nc(SCC(=O)N3CCN(c4ccccc4)CC3)n(C)c(=O)c2S1 (configuration not stated)	1.1	67*	2	71*	0.3	0.3
N#Cc1nc(-c2ccc(F)cc2)oc1N1CCCC1	.	15	9	-33	0.8	1.3
CSc1nc(-c2ccc(C)cc2)[nH]c1S(=O)(=O)c1ccccc1	-0.96	46	0	78*	0.5	0.2
CC1=C(C)SC(=C(C#N)c2nnc(N3CCOCC3)n2-c2ccccc2)S1	0.95	-17	.	-20	1.2	1.2
C#CCn1c(=NC(=O)c2ccc(Br)s2)sc2cccc(OC)c21	0.41	1	5	-72	1	1.7
c1ccc(-n2c(SCc3nc(-c4cccs4)no3)nnc2-c2ccco2)cc1	-2.9	43	10	92*	0.6	0.1
Cc1ccccc1OCCNC(=O)CNC(=O)c1ccccc1O	-1.5	43	4	42	0.6	0.6
O=C(OC(C(=O)NCc1cccs1)c1ccccc1F)c1ccco1 (configuration not stated)	0.79	.	1	.	.	.
CCc1cccc(NC(=O)COc2ccccc2)c1	-3.6	52*	6	5	0.5	1
Cn1c2c(c(=O)n(C)c1=O)C1c3cc(Cl)ccc3OCC1CO2 (configuration not stated)	-0.14	69*	6	7	0.3	0.9
CCNC(=O)n1nccc1C(C)Oc1ccc(Cl)cc1 (configuration not stated)	-1.2	88*	0	71*	0.1	0.3
Cc1ccc(C)n1CCN1CCN(CC(=O)Nc2cc(C(F)(F)F)ccc2Cl)CC1	-1.5	16	2	45	0.8	0.6
O=[N+]([O-])c1ccc(Sc2nccn2Cc2ccccc2)c([N+](=O)[O-])c1	-1.2	51*	0	35	0.5	0.6
